Converted amounts (≈) assume the structure as drawn.
Columns and labels:
[1] = system: Mycobacterium tuberculosis H37Rv; experiment: Inhibition of Mycobacterium tuberculosis H37Rv ATCC 27294 QcrB assessed as reduction in bacterial growth by resazurin reduction microplate assay
In short: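 REMA in Middlebrook 7H9 with 10% ADC and 5% DMSO. Compounds come from 2 mg/mL DMSO stocks as 10-point 2-fold serial dilutions, with a top concentration of 5–40 µg/mL set by solubility. MIC is the lowest concentration preventing resazurin blue-to-pink conversion. Three independent experiments; the modal or highest value is reported, in µM.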

[2] = Cytotoxicity against African green monkey Vero cells assessed as reduction in cell viability measured after 72 hrs by neutral red uptake assay; assay type: cell-based; conditions: chlorocebus sabaeus
In short: (§1)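 Vero (2×10^3 cells/well) or HepG2 (4×10^3 cells/well) in DMEM with 10% inactivated FBS, seeded 24 h, treated at 1, 5 and 20 µM in 2% DMSO for 72 h at 37 °C, 5% CO2. After PBS wash, neutral red (25 µg/mL, serum-free medium) for 3 h; dye extracted with acetic acid/EtOH/water (1:50:49) for 30 min; absorbance 562 nm; viability versus 2% DMSO controls.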

[3] = Half life in human liver S9 fraction at 2 uM measured after 30 mins in presence of NADPH by HPLC-MS analysis; assay type: ADME, subcellular
In short: (§2)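 Compound at 2 µM incubated at 37°C with 1 mg/mL human liver S9 fraction (9,000 × g post-mitochondrial supernatant) containing NADPH. Remaining compound quantified by HPLC-MS/MS at 0, 5, 15 and 30 min to give in vitro disappearance half-life and intrinsic clearance (mL/min/kg). Verapamil served as positive control.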

[4] = Cytotoxicity against human HepG2 cells assessed as reduction in cell viability measured after 72 hrs by neutral red uptake assay; assay type: cell-based; in short: as §1
[5] = Cytotoxicity against human HepG2 cells assessed as reduction in cell viability measured after 72 hrs by MTT assay; assay type: cell-based
In short: (§3)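 Vero (2×10^3 cells/well) or HepG2 (4×10^3 cells/well) grown in DMEM with 10% inactivated FBS, gentamicin and amphotericin B, seeded 24 h, then exposed to compound at 1, 5 and 20 µM (2% DMSO) for 72 h at 37 °C, 5% CO2. MTT (5 mg/mL) added for 4 h; absorbance 570/655 nm. Viability relative to 2% DMSO control wells; CC50 derived.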

[6] = Ratio of MIC for inhibition of Mycobacterium tuberculosis H37Rv ATCC 27294 QcrB assessed as reduction in bacterial growth to MIC for inhibition of Mycobacterium tuberculosis PT12 clinical isolate QcrB assessed as reduction in bacterial growth
[7] = Cytotoxicity against African green monkey Vero cells assessed as reduction in cell viability measured after 72 hrs by MTT assay; assay type: cell-based; conditions: chlorocebus sabaeus; in short: as §3
[8] = Intrinsic clearance in human liver S9 fraction at 2 uM measured after 30 mins in presence of NADPH by HPLC-MS analysis; assay type: ADME, subcellular; conditions: read-out: CLH; in short: as §2
[9] = Ratio of MIC for inhibition of Mycobacterium tuberculosis H37Rv ATCC 27294 QcrB assessed as reduction in bacterial growth to MIC for inhibition of Mycobacterium tuberculosis PT20 clinical isolate QcrB assessed as reduction in bacterial growth
[10] = Ratio of MIC for inhibition of Mycobacterium tuberculosis H37Rv ATCC 27294 QcrB assessed as reduction in bacterial growth to MIC for inhibition of Mycobacterium tuberculosis PT2 clinical isolate QcrB assessed as reduction in bacterial growth
RAW264.7 = experiment: Inhibition of Mycobacterium tuberculosis H37Rv ATCC 27294 QcrB infected in mouse RAW264.7 cells assessed as colony forming unit at 5 uM measured after 5 days (reference value: 4.66 +/- 0.23 log10CFU); assay type: cell-based; conditions: time 5.0 day

| SMILES | MIC [1] | other results |
| --- | --- | --- |
| COc1cccc(COc2cc(C)nc3ccc(OC)cc23)c1 | 32.3 µM (≈ 9.99 µg/mL) | – |
| COc1ccc2nc(C)cc(OCc3ccc(F)cc3)c2c1 | 16.8 µM (≈ 5 µg/mL) | – |
| COc1ccc2nc(C)cc(OCc3ccccc3F)c2c1 | 19.2 µM (≈ 5.71 µg/mL) | – |
| COc1ccc2nc(C)cc(OCC(=O)c3ccccc3OC)c2c1 | 29.6 µM (≈ 9.99 µg/mL) | – |
| COc1ccc2nc(C)cc(OCC(=O)c3ccc(F)cc3)c2c1 | 30.7 µM (≈ 9.99 µg/mL) | – |
| CO[C@H]1/C=C/O[C@@]2(C)Oc3c(C)c(O)c4c(O)c(c(/C=N/N5CCN(C)CC5)c(O)c4c3C2=O)NC(=O)/C(C)=C\C=C\[C@H](C)[C@H](O)[C@@H](C)[C@@H](O)[C@@H](C)[C@H](OC(C)=O)[C@@H]1C | 0.05 µM (≈ 0.0411 µg/mL) | – |
| COc1ccc2nc(C)cc(OCc3cccc(F)c3)c2c1 | 16.8 µM (≈ 5 µg/mL) | – |
| NNC(=O)c1ccncc1 | 2.3 µM (≈ 0.315 µg/mL) | – |
| COc1cccc(C(=O)COc2cc(C)nc3ccc(OC)cc23)c1 | 14.8 µM (≈ 4.99 µg/mL) | – |
| COc1ccc2nc(C)cc(OCc3ccc(C(F)(F)F)cc3)c2c1 | 7.2 µM (≈ 2.5 µg/mL) | – |
| COc1ccc2nc(C)cc(OCc3ccccc3Cl)c2c1 | 18.8 µM (≈ 5.9 µg/mL) | – |
| COc1ccc2nc(C)cc(OC(C)C(=O)c3ccccc3)c2c1 (stereo unspecified) | 31.1 µM (≈ 9.99 µg/mL) | – |
| COc1ccc2nc(C)cc(OCc3cccc(Cl)c3Cl)c2c1 | 28.7 µM (≈ 9.99 µg/mL) | – |
| COc1ccc2nc(C)cc(OCC(=O)c3ccc(-c4ccccc4)cc3)c2c1 | 13 µM (≈ 4.98 µg/mL) | – |
| COc1ccc2nc(C)cc(OCc3ccc4c(c3)OCO4)c2c1 | 30.9 µM (≈ 9.99 µg/mL) | – |
| COc1ccc2nc(C)cc(OCc3ccc(F)c(F)c3)c2c1 | 3.9 µM (≈ 1.23 µg/mL) | – |
| COc1ccc2nc(C)cc(OCc3ccc(C(C)(C)C)cc3)c2c1 | 3.7 µM (≈ 1.24 µg/mL) | – |
| COc1ccc2nc(C)cc(OCc3ccc(Br)c(Cl)c3)c2c1 | 1.6 µM (≈ 0.628 µg/mL) | – |
| COc1ccc2nc(C)cc(OCc3cccc(C(F)(F)F)c3)c2c1 | 7.2 µM (≈ 2.5 µg/mL) | – |

| SMILES | MIC [1] | other results |
| --- | --- | --- |
| COc1ccc2nc(C)cc(OCC(=O)c3ccc(Cl)c(Cl)c3)c2c1 | 6.6 µM (≈ 2.48 µg/mL) | – |
| COc1ccc2nc(C)cc(OCc3ccc(C(C)C)cc3)c2c1 | 1.9 µM (≈ 0.611 µg/mL) | CC50 at 72 h [2]: > 20 µM; half-life at 2 µM [3]: 10 min; CC50 at 72 h [4]: 13 µM; CC50 at 72 h [5]: 13.1 µM; Ratio [6]: 1.9; CC50 at 72 h [7]: > 20 µM; CLint scaled at 2 µM [8]: 17.4 mL/min/kg; Ratio [9]: 1.9; Ratio [10]: 1.9 |
| COc1ccc2nc(C)cc(OCc3cccc(Br)c3)c2c1 | 13.9 µM (≈ 4.98 µg/mL) | – |
| COc1cc(COc2cc(C)nc3ccc(OC)cc23)cc(OC)c1 | 29.5 µM (≈ 10 µg/mL) | – |
| COc1ccc2nc(C)cc(OCc3ccc([N+](=O)[O-])cc3)c2c1 | 30.8 µM (≈ 9.99 µg/mL) | – |
| COc1ccc2nc(C)cc(OCc3ccc(Cl)c(Cl)c3)c2c1 | 0.3 µM (≈ 0.104 µg/mL) | CC50 at 72 h [2]: > 20 µM; half-life at 2 µM [3]: 30.6 min; CC50 at 72 h [4]: 14.9 µM; CC50 at 72 h [5]: 14.4 µM; CC50 at 72 h [7]: > 20 µM; CLint scaled at 2 µM [8]: 12.6 mL/min/kg; Activity (RAW264.7): 3.8 log10CFU |
| COc1ccc2nc(C)cc(OCC(=O)c3ccc(CC(C)C)cc3)c2c1 | 6.9 µM (≈ 2.51 µg/mL) | – |
| COc1ccc2nc(C)cc(OCC(=O)c3ccc(Cl)cc3)c2c1 | 12.9 µM (≈ 4.41 µg/mL) | – |
| COc1ccc2nc(C)cc(OCC(=O)c3ccccc3)c2c1 | 1.3 µM (≈ 0.4 µg/mL) | CC50 at 72 h [2]: > 20 µM; half-life at 2 µM [3]: 87.5 min; CC50 at 72 h [4]: > 20 µM; CC50 at 72 h [5]: > 20 µM; CC50 at 72 h [7]: > 20 µM; CLint scaled at 2 µM [8]: 7.1 mL/min/kg; Activity (RAW264.7): 4.06 log10CFU |
| COc1ccc2nc(C)cc(OCc3ccccc3)c2c1 | 5.6 µM (≈ 1.56 µg/mL) | – |
| COc1ccc2nc(C)cc(OCC(=O)c3cccc(Cl)c3)c2c1 | 1.8 µM (≈ 0.615 µg/mL) | CC50 at 72 h [2]: > 20 µM; half-life at 2 µM [3]: 78.2 min; CC50 at 72 h [4]: > 20 µM; CC50 at 72 h [5]: > 20 µM; Ratio [6]: 1.9; CC50 at 72 h [7]: > 20 µM; CLint scaled at 2 µM [8]: 7.7 mL/min/kg; Ratio [9]: 1.9; Activity (RAW264.7): 3.8 log10CFU; Ratio [10]: 1.9 |
| COc1ccc2nc(C)cc(OCc3cccc(Cl)c3)c2c1 | 7.9 µM (≈ 2.48 µg/mL) | – |
| COc1ccc2nc(C)cc(OCc3ccc(Cl)cc3)c2c1 | 15.9 µM (≈ 4.99 µg/mL) | – |
| COc1ccc2nc(C)cc(OCC(=O)c3ccc(Br)cc3)c2c1 | 14.6 µM (≈ 5.64 µg/mL) | – |
| COc1ccc2nc(C)cc(OCCc3ccccc3)c2c1 | 34.1 µM (≈ 10 µg/mL) | – |
| COc1ccc(C(=O)COc2cc(C)nc3ccc(OC)cc23)cc1 | 7.4 µM (≈ 2.5 µg/mL) | – |
| COc1ccc2nc(C)cc(OCC(=O)c3ccc(C)cc3)c2c1 | 15.6 µM (≈ 5.01 µg/mL) | – |
| COc1ccc2nc(C)cc(OCc3ccc(Br)cc3)c2c1 | 13.9 µM (≈ 4.98 µg/mL) | – |
| COc1ccc2nc(C)cc(OCc3ccc4ccccc4c3)c2c1 | 7.6 µM (≈ 2.5 µg/mL) | – |

Reference: ChEMBL document CHEMBL4680209, “Design, synthesis, and evaluation of new 2-(quinoline-4-yloxy)acetamide-based antituberculosis agents” (Eur J Med Chem, 2020)
